{"data": "Assay results from different studies", "target": "Adenosine receptor A3 (ADORA3, Homo sapiens, UniProt P0DMS8)", "One construct used (P0DMS8 1-318)": "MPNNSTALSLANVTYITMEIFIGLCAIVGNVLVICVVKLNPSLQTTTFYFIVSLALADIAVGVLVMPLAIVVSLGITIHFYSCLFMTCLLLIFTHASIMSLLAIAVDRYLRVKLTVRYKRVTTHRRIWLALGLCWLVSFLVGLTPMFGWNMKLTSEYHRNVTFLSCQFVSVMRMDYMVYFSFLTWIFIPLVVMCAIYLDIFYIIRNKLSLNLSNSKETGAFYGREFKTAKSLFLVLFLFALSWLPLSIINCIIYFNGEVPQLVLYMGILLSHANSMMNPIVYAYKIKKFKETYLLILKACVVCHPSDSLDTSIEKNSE", "note": "Each line is one published result; the experiments were not run side by side."}
{"Structure (SMILES)": "C[C@H](C(=O)N[C@H]1COc2ccccc2[C@@H]1S(C)(=O)=O)c1ccc(F)cc1", "assay": "cell-free assay", "conditions": "10 µM", "quantity": "inhibition", "value": "11%"}
{"Structure (SMILES)": "O=C(Nc1cccnn1)N1CCN([C@@H]2CCOc3cc(C(F)(F)F)ccc32)CC1", "assay": "ligand displacement", "conditions": "20 µM", "quantity": "inhibition", "value": "25%"}
{"Structure (SMILES)": "CCOC(=O)[C@@]12C[C@@H]1[C@@H](n1cnc3c(N[C@H](C4CCC4)C4CC4)nc(I)nc31)[C@H](O)[C@@H]2O", "assay": "ligand displacement, radioligand", "conditions": "10 µM", "quantity": "inhibition", "value": "88%"}
{"Structure (SMILES)": "COc1ccc(S(=O)(=O)N2CCCCC2)cc1C", "assay": "ligand displacement, radioligand", "conditions": "10 µM", "quantity": "inhibition", "value": "< 30%"}
{"Structure (SMILES)": "CCN(CC)CCCC[C@H](NC(=O)[C@H](CC(C)C)NC(=O)[C@H](C)NC(=O)[C@H](Cc1ccccc1)NC(=O)c1ccc(C(C)(C)C)cc1)C(=O)N[C@@H](CO)C(=O)OC", "assay": "ligand displacement, radioligand", "conditions": "10 µM", "quantity": "remaining binding", "value": "96.9%"}
{"Structure (SMILES)": "CC(C)Cn1cnc2c(N)nc3ccccc3c21", "assay": "ligand displacement, radioligand", "conditions": "10 µM", "quantity": "inhibition", "value": "16%"}
{"Structure (SMILES)": "COCc1c(-c2cc3cc(C)cc(OC)c3s2)c2c(N)ncnn2c1CN1CCNC(=O)C1", "assay": "ligand displacement, radioligand", "conditions": "10 µM", "quantity": "inhibition", "value": "39%"}
{"Structure (SMILES)": "CCNC(=O)[C@H]1O[C@@H](n2cnc3c(N)ncnc32)[C@H](O)[C@@H]1O", "assay": "β-arrestin recruitment, agonist", "system": "HEK-293T", "quantity": "Emax", "value": "99.5%"}
{"Structure (SMILES)": "CN(CCN1CCC(OC(=O)Nc2ccccc2-c2ccccc2)CC1)C(=O)c1ccc(CN2CCC(C(N)=O)CC2)cc1", "assay": "ligand displacement, radioligand", "conditions": "1 µM", "quantity": "inhibition", "value": "-12%"}
{"Structure (SMILES)": "CCCCSC[C@@]12C[C@@H]1[C@@H](n1cnc3c(NC(C4CCCC4)C4CCCC4)nc(Cl)nc31)[C@H](O)[C@@H]2O", "assay": "ligand displacement, radioligand", "conditions": "10 µM", "quantity": "inhibition", "value": "33%"}
{"Structure (SMILES)": "c1ccc(C(NCCNC(c2ccccc2)c2ccccc2)c2ccccc2)cc1", "assay": "cell-free assay", "conditions": "10 µM", "quantity": "inhibition", "value": "70%"}
{"Structure (SMILES)": "CC(C)N1CCC[C@H]1CNC(=O)c1cn(C2CCCC2)c(=O)c2c1c1ccccc1n2C", "assay": "ligand displacement, radioligand", "conditions": "10 µM", "quantity": "inhibition", "value": "14%"}
{"Structure (SMILES)": "COCCN(CCOC)C(=O)[C@@]12C[C@@H]1[C@@H](n1cnc3c(N)nc(Cl)nc31)[C@H](O)[C@@H]2O", "assay": "ligand displacement, radioligand", "conditions": "10 µM", "quantity": "inhibition", "value": "51%"}
